Like-named read-outs stand apart in the source and are kept apart here.

In one experiment the target is wt RB69pol (Escherichia phage RB69, UniProt Q38087, D222A/D327A). Format: biochemical, bacteriophage RB69. The conditions noted are these: template tC°; for kpol: 23°C, 10 mM Mg2+. An outline of the steps:
(§1)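 Single-turnover rapid quench was run at 23°C in 66 mM Tris-HCl pH 7.4 using exonuclease-deficient RB69pol. Enzyme plus 5'-32P primer/tC° template was mixed with Mg2+ and varying dNTP for 5 ms to 1 min (final 1 μM enzyme, 90 nM P/T, 10 mM Mg2+). Reactions were EDTA-quenched and resolved on 8 M urea PAGE. kobs came from single-exponential fits, then kpol and Kd,app from a hyperbolic fit; efficiency is kpol/Kd,app.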

A further experiment addresses RB69pol Y567A mutant (Escherichia phage RB69, UniProt Q38087, D222A/D327A/Y567A). Format: biochemical, bacteriophage RB69. Conditions: for Kpol/Kd,app / kpol: Y567A mutant, template tC°; for kpol: 23°C, 10 mM Mg2+. An outline of the steps: as §1
For another experiment, the target named is Y567A-P/T binary complex (Escherichia phage RB69, UniProt Q38087, D222A/D327A/Y567A). Put plainly: Equilibrium fluorescence titration of dNTP opposite tC°. Format: binding, bacteriophage RB69. Conditions: 1mM dNTP added to Y567A-P/T binary complex. An outline of the steps:
(§2)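 Exonuclease-deficient (D222A/D327A) RB69pol, wild type or Y567A, was expressed in E. coli BL21(DE). Enzyme at 1 μM was mixed with 300 nM 3'-dideoxy (ddC) terminated 13/18mer P/T carrying tC° at template position n, in 66 mM Tris-HCl pH 7.4 with 10 mM MgSO4 at 23°C. Excitation was 364 nm and emission was scanned 380–700 nm. Spectra were corrected for enzyme and buffer fluorescence.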

Experiment [1] has as its target T1, wt RB69pol-P/T binary complex (Escherichia phage RB69, UniProt Q38087, D222A/D327A). Described as above. Format: binding, bacteriophage RB69. Conditions: 1mM dNTP added to wt RB69pol-P/T binary complex. The method, boiled down: as §2
The target of experiment [2] is T1, wt RB69pol-P/T binary complex. Put plainly: Stopped-flow fluorescence of tC° quenching on dGTP binding. Also noted: species or system bacteriophage RB69. The conditions noted are these: full quenching within instrument dead-time (< 2 ms).
Another experiment concerns the target Y567A RB69pol mutant (Escherichia phage RB69, UniProt Q38087, D222A/D327A/Y567A). The experiment is described as above. Also noted: species or system bacteriophage RB69.

Chain of wt RB69pol (Q38087 whole entry D222A/D327A): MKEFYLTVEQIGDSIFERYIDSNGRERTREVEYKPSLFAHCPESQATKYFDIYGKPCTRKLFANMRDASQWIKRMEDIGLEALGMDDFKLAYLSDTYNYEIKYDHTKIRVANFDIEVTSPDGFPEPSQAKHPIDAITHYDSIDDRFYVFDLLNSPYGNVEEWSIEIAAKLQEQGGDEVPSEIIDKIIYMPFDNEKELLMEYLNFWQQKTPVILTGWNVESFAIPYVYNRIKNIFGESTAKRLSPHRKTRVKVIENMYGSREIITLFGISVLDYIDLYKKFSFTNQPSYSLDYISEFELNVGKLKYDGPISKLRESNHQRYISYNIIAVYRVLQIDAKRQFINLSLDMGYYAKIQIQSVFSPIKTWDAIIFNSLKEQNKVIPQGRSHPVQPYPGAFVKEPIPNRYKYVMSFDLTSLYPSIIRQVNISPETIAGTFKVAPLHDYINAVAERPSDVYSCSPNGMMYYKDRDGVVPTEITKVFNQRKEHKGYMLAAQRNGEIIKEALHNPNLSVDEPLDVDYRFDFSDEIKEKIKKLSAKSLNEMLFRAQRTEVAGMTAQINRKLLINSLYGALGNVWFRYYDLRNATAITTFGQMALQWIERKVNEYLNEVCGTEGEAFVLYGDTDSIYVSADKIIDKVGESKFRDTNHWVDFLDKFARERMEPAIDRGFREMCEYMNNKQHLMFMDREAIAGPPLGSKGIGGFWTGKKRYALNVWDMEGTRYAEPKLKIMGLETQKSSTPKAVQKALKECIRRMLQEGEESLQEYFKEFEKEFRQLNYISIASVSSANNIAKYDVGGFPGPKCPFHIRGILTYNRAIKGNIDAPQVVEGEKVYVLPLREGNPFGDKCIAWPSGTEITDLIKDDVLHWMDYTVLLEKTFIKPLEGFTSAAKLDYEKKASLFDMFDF
Chain of RB69pol Y567A mutant (Q38087 whole entry D222A/D327A/Y567A): as the sequence (Q38087 whole entry D222A/D327A) above, with Y567A counted along it
T1 sequence (Q38087 whole entry D222A/D327A, one chain of several): as the sequence (Q38087 whole entry D222A/D327A) above
Chain of Y567A-P/T binary complex (Q38087 whole entry D222A/D327A/Y567A, one chain of several): as the sequence (Q38087 whole entry D222A/D327A) above, with Y567A counted along it
Chain of Y567A RB69pol mutant (Q38087 whole entry D222A/D327A/Y567A): as the sequence (Q38087 whole entry D222A/D327A) above, with Y567A counted along it

As to `Nc1ncnc2c1ncn2[C@H]1C[C@H](O)[C@@H](COP(=O)(O)OP(=O)(O)OP(=O)(O)O)O1` [dATP], the “Kpol/Kd,app” value on wt RB69pol was 3500 M⁻¹ s⁻¹; on RB69pol Y567A mutant, 700000 M⁻¹ s⁻¹. Also, the “fold difference in kpol between dGMP and dAMP” value at wt RB69pol is 40 fold. For the same compound, the kpol was 6 ± 0.2 s⁻¹ on wt RB69pol, 6 s⁻¹ at wt RB69pol (listed as dAMP), 180 ± 10 s⁻¹ at RB69pol Y567A mutant and 180 s⁻¹ at RB69pol Y567A mutant (listed as dAMP). Also, the “fold increase of incorporation efficiency opposite tC°” value on RB69pol Y567A mutant (Y567A mutant relative to wt RB69pol) is reported as 200 fold. Besides, the “quenching of tC° fluorescence” value on Y567A-P/T binary complex is about 15%.
`Nc1nc2c(ncn2[C@H]2C[C@H](O)[C@@H](COP(=O)(O)OP(=O)(O)OP(=O)(O)O)O2)c(=O)[nH]1` [dGTP]: the entries for the “Kpol/Kd,app” value on wt RB69pol and at RB69pol Y567A mutant were 1.8e+06 M⁻¹ s⁻¹ and 4.3e+07 M⁻¹ s⁻¹, respectively. For the same compound, the kpol at wt RB69pol is 250 ± 7 s⁻¹; on RB69pol Y567A mutant, 170 ± 10 s⁻¹. Besides, the “quenching of tC° fluorescence” value (in experiment [1]; at Y567A-P/T binary complex) was “about 30%” throughout. For the same compound, the “rate of tC° fluorescence quenching” value is “greater than 500 s^−1” in experiment [2] and over 500 s⁻¹ at Y567A RB69pol mutant.
